For one data set, the species on record is Homo sapiens. The data set is described as follows: Selectivity ratio of IC50 for recombinant human full length His-tagged p110gamma expressed in baculovirus expression system to IC50 for recombinant human full length His-tagged p110delta/p85alpha expressed in baculovirus expression system.
Data set [1] in a line: Cmax in Sprague-Dawley rat at 3 mg/kg, po measured for 24 hrs by LC-MS/MS analysis. On the set-up: route oral, time 24 hrs, dose 3 mg/kg. It is filed as ADME, organism-based. The following applies: in vivo. In short, it runs like this:
(§1)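 Sprague-Dawley rats dosed orally at 1 or 3 mg/kg, three animals per group. Blood sampled at 0.25, 0.5, 1, 2, 4, 8 and 24 h post-dose. Plasma separated by centrifugation, extracted and quantified by LC-MS/MS. PK parameters (Cmax, AUClast, Tmax, t1/2) derived by non-compartmental software.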

The nature of data set [2]: AUC (last) in Sprague-Dawley rat at 3 mg/kg, po measured for 24 hrs by LC-MS/MS analysis. It counts as ADME, organism-based. On the set-up: route oral, time 24 hrs, dose 3 mg/kg. The conditions noted are these: in vivo. In short, it runs like this:
as §1

The next data set has as its system SU-DHL-5. Nature of the data set: Antiproliferative activity against human SU-DHL-5 cells assessed as reduction in cell viability at 10 uM by CellTiter-Glo luminescent cell viability assay relative to idelalisib. It is filed as functional. An outline of the steps: (§2)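 Cells were seeded at 5x10^4 per well and exposed to the compound at a single concentration: 10 μM for SUDHL-5 and 20 μM for MOLT-4. CellTiter-Glo reagent was added 1:1, mixed for 2 min to lyse the cells, and held 10 min at room temperature before reading luminescence. Readings were background-subtracted and normalized to control wells.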

Data set [3] is described as follows: Toxicity in Balb/c nude mouse xenografted with human MOLT-4 cells assessed as changes in body weight at 10 mg/kg, po administered via gavage qd for 57 days. It is filed as organism-based. The conditions noted are these: in vivo, 1368 h, dose 10 mg/kg/day, time 57 day. An outline of the steps:
(§3)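 MOLT-4 cells (2×10^6 in 0.1 mL D-PBS) implanted subcutaneously on the back of BALB/c-nude mice. Once tumours grew, mice were dosed daily by oral gavage at 10 mg/kg for 57 consecutive days. Tumours measured by caliper, with volume = ½ × […]. Body weight was tracked over the same period.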

The nature of data set [4]: Half life in Sprague-Dawley rat at 3 mg/kg, po measured for 24 hrs by LC-MS/MS analysis. It is filed as ADME, organism-based. The following applies: in vivo. In short, it runs like this:
as §1

Data set [5] concerns the target T1, Phosphatidylinositol 4,5-bisphosphate 3-kinase catalytic subunit delta isoform (Homo sapiens) (UniProt O00329).
T1 sequence (whole entry): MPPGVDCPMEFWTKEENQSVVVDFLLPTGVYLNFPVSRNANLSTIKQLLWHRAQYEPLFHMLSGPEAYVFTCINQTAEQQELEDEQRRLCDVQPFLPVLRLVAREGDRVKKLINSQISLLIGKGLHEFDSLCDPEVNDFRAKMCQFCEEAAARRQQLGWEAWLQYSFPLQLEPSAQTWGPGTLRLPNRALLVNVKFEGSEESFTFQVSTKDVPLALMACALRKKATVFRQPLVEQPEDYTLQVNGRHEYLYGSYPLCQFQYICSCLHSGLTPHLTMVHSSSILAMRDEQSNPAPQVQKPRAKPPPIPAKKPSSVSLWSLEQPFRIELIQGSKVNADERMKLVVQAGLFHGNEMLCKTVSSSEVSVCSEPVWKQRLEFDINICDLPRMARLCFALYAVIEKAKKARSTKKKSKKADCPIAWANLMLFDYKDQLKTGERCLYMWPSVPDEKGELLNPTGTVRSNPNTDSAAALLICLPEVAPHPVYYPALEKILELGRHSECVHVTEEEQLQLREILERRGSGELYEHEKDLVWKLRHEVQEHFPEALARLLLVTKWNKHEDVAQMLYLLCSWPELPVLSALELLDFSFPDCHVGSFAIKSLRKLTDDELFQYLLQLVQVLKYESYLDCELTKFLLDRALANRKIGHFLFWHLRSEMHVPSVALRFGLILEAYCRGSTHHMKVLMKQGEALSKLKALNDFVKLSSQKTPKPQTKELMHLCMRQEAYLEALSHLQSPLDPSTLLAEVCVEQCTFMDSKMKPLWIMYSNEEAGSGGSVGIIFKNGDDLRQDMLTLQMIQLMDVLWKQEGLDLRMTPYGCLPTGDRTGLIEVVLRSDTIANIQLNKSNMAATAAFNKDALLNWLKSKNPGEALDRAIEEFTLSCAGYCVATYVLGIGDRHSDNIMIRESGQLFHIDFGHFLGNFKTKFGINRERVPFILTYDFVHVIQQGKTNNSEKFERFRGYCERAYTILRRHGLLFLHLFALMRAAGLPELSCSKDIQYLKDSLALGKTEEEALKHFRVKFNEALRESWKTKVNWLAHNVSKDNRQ
The data set is described as follows: Inhibition of PI3Kdelta in human MOLT-4 cells assessed as inhibition of S6 phosphorylation at 1 to 5 uM measured after 3 hrs by western blot assay. It is filed as cell-based. The following applies: dose 1-5 µM. An outline of the steps: (§4)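 Treatment lasted 3 h: SUDHL-5 at 1 μM, MOLT-4 at 5 μM. Cells washed twice in cold PBS and lysed. Proteins resolved on 10–12% SDS-PAGE and blotted to PVDF. Probed for p-AKT S473, p-AKT T308, p-S6 and p-4E-BP1, with β-actin as loading control.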

Data set [6] concerns the target T1, Phosphatidylinositol 4,5-bisphosphate 3-kinase catalytic subunit delta isoform (Homo sapiens). Nature of the data set: Inhibition of PI3Kdelta in human SU-DHL-5 cells assessed as inhibition of S6 phosphorylation at 1 to 5 uM measured after 3 hrs by western blot assay. It counts as cell-based. The following applies: dose 1-5 µM. In short, it runs like this: as §4

Data set [7] concerns MOLT-4. The data set is described as follows: Antiproliferative activity against human MOLT-4 cells assessed as reduction in cell viability at 20 uM by CellTiter-Glo luminescent cell viability assay relative to idelalisib. It counts as functional. An outline of the steps: as §2
For data set [8], the system named is MOLT-4. The data set is described as follows: Antitumour activity against human MOLT-4 cells xenografted in Balb/c nude mouse assessed as inhibition of tumour growth at 10 mg/kg, po administered via gavage qd for 57 days. It counts as functional. The conditions noted are these: MOLT-4, po, 1368 h, time 57 day, read-out: TGI. An outline of the steps: as §3
Data set [9] relates to MOLT-4. The data set is described as follows: Induction of apoptosis in human MOLT-4 cells assessed as early apoptotic cells at 20 uM measured after 24 hrs by AnnexinV-FITC/PI staining based flowcytometry method (reference value: 2.04%). It is filed as functional. An outline of the steps:
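Cells exposed to 20 μM compound for 24 h, washed with cold PBS, and stained with Annexin V-FITC and propidium iodide for 15 min at room temperature. Viable, early apoptotic, late apoptotic and necrotic populations quantified by flow cytometry.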

Data set [10] can be described thus: Tmax in Sprague-Dawley rat at 1 mg/kg, po measured for 24 hrs by LC-MS/MS analysis. It counts as ADME, organism-based. The following applies: in vivo. An outline of the steps: as §1
The target of data set [11] is Phosphatidylinositol 4,5-bisphosphate 3-kinase catalytic subunit gamma isoform (Homo sapiens, UniProt P48736). Nature of the data set: Inhibition of recombinant human full length His-tagged p110gamma expressed in baculovirus expression system measured after 60 mins in presence of ATP by ATP-competitive binding assay. An outline of the steps: (§5)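 SelectScreen ATP-competitive assay using 10-point titration with 1 μM top final compound concentration. Kinase, substrate and ATP mixed in 30 mM HEPES buffer and reacted 60 min. IC50 taken as the mean of three independent experiments.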
Chain of Phosphatidylinositol 4,5-bisphosphate 3-kinase catalytic subunit gamma isoform (P48736 whole entry, canonical isoform): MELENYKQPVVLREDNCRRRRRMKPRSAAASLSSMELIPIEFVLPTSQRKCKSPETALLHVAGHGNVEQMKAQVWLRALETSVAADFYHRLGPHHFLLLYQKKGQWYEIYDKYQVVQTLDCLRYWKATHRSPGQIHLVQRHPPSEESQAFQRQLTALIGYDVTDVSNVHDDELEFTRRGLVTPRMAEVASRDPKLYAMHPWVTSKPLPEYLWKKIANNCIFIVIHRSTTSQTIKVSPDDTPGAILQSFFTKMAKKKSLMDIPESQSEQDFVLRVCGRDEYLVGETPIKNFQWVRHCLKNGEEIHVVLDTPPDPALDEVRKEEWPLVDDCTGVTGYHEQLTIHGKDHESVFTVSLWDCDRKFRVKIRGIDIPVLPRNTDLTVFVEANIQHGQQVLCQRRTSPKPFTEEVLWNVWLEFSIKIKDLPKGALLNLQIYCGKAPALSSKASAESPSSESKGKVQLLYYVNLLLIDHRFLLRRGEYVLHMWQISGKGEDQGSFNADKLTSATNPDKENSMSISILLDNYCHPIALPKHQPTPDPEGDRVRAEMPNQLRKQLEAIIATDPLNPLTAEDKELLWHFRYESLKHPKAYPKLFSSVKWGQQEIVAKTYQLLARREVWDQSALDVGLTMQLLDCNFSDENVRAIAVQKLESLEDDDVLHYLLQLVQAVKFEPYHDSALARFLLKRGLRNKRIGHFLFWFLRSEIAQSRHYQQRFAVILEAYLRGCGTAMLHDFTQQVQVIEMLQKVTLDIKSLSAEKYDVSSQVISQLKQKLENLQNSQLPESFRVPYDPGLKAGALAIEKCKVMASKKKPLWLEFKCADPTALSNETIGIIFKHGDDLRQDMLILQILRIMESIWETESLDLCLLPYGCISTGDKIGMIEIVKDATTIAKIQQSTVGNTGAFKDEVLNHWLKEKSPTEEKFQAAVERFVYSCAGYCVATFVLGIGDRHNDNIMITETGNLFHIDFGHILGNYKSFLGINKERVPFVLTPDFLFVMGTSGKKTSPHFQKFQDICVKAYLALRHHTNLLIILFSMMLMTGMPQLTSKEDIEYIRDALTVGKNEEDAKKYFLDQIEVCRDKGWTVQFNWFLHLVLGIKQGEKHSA

The target in data set [12] is PI3-kinase p110-delta/p85-alpha (Homo sapiens, UniProt O00329). Nature of the data set: Inhibition of recombinant human full length His-tagged p110delta/p85alpha expressed in baculovirus expression system measured after 60 mins in presence of ATP by ATP-competitive binding assay. An outline of the steps:
as §5

Data set [13] can be described thus: Cmax in Sprague-Dawley rat at 1 mg/kg, po measured for 24 hrs by LC-MS/MS analysis. It is filed as ADME, organism-based. On the set-up: route oral, dose 1 mg/kg, time 24 hrs. The following applies: in vivo. An outline of the steps: as §1

The source made the active and inactive calls. The calls are words filed in the database; no cut-off is given here.

Chain of PI3-kinase p110-delta/p85-alpha (P27986 whole entry, one chain of several): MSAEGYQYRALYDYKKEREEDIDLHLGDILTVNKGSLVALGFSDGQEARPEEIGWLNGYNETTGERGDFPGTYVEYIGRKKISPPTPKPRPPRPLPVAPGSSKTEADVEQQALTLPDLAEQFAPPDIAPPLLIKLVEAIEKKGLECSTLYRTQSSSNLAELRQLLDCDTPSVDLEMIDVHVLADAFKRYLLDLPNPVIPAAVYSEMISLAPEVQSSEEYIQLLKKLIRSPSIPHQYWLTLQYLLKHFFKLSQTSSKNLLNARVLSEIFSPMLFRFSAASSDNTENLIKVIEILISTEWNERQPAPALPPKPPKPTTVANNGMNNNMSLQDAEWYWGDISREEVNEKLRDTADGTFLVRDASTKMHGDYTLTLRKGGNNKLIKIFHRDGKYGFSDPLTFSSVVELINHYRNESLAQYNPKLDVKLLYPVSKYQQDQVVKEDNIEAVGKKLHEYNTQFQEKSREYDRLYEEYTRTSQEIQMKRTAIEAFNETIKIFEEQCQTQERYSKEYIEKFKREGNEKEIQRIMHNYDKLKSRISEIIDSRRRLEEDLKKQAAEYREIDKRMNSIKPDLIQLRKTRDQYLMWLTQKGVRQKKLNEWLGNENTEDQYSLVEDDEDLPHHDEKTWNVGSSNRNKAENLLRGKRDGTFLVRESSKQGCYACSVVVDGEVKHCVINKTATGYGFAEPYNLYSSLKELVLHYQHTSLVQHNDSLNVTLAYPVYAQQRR

`Cc1cccc2nc([C@@H](Nc3ncnc4nc[nH]c34)C3CC3)n(-c3ccccc3)c(=O)c12`: the Ratio IC50 in the data set filed under Homo sapiens was determined as 95.5. The peak level in data set [1] (Cmax) was 11.1 ng/mL. Further, the AUC(0-t) at 24 h in data set [2] was found to be 37.2 ng·h/mL. For the same molecule, the “fold change (FC)” value in the data set on SU-DHL-5 and in the data set on MOLT-4 [7] was 5 in each case. For the same molecule, the Activity result in data set [3] is reported as “Non-Toxic”; in the data set on MOLT-4 [9] it was 13.4%. This molecule gave a half-life in [4] of 8.3 h. In addition, the inhibition entry in [5] and in data set [6] was “Active” throughout. Besides, the inhibition in vivo at 10 mg/kg/day in the data set on MOLT-4 [8] turned out to be 56.7%.
Regarding `O=c1c2c(F)cccc2nc([C@@H](Nc2ncnc3nc[nH]c23)C2CC2)n1-c1ccccc1`, the Cmax in data set [1] was 41.9 ng/mL; in [13] it was 18.3 ng/mL. The same molecule yielded an exposure AUC(0-t) at 24 h in [2] of 255 ng·h/mL. The time to peak (Tmax) in data set [10] came to 0.5 h. In addition, the values for the IC50 in data set [11] and in [12] were 19.1 nM and 0.39 nM, respectively. Further, the results for the Activity entry (in data set [3]; in the data set with MOLT-4 [9]) were “Non-Toxic” and 17.8%, respectively. The molecule also had a half-life in [4] of 7.7 h. Moreover, the inhibition result in [5] and in [6] was “Active” each time. For the same molecule, in the data set with MOLT-4 [8], the inhibition in vivo at 10 mg/kg/day amounted to 55.1%.

Values taken from ChEMBL document CHEMBL4834477, “Synthesis and biological evaluation of novel purinyl quinazolinone derivatives as PI3Kδ-specific inhibitors for the treatment of hematologic malignancies” (Bioorg Med Chem, 2021).
